Test results from ChEMBL document CHEMBL1629670, “In vitro activities of retigeric acid B alone and in combination with azole antifungal agents against Candida albicans” (2009).
Converted amounts (≈) assume the structure as drawn. The source made the active and inactive calls. The rule behind the calls is not given here.

Columns and labels:
Candida albicans [1] = experiment: Antifungal activity against Candida albicans CA1 after 48 hrs by broth microdilution method; type: functional; details: CA1, 48 h
Method in brief: (§1)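 CLSI M27-A2 broth microdilution of clinical isolates in RPMI 1640 buffered to pH 7.0 with 0.165 M MOPS. Final inoculum 0.5 x 10^3 to 2.5 x 10^3 cells/ml, incubated 35°C for 48 h. Growth read as OD490 with background subtracted. MIC taken as the lowest drug concentration giving 80% growth reduction versus drug-free control. Run in triplicate.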

Candida albicans [2] = experiment: Antifungal activity against Candida albicans CA2 after 48 hrs by broth microdilution method; type: functional; details: CA2, 48 h; method in brief: as §1
Candida albicans [3] = experiment: Antifungal activity against Candida albicans CA3 after 48 hrs by broth microdilution method; type: functional; details: CA3, 48 h; method in brief: as §1
Candida albicans [4] = experiment: Antifungal activity against Candida albicans CA4 after 48 hrs by broth microdilution method; type: functional; details: CA4, 48 h; method in brief: as §1
Candida albicans [5] = experiment: Antifungal activity against Candida albicans CA127 after 48 hrs by broth microdilution method; type: functional; details: CA127, 48 h; method in brief: as §1
Candida albicans [6] = experiment: Antifungal activity against Candida albicans CA132 after 48 hrs by broth microdilution method; type: functional; details: CA132, 48 h; method in brief: as §1
Candida albicans [7] = experiment: Antifungal activity against Candida albicans CA10 after 48 hrs by broth microdilution method; type: functional; details: CA10, 48 h; method in brief: as §1
Candida albicans [8] = experiment: Antifungal activity against Candida albicans CA135 after 48 hrs by broth microdilution method; type: functional; details: CA135, 48 h; method in brief: as §1
Candida albicans [9] = experiment: Antifungal activity against Candida albicans CA137 after 48 hrs by broth microdilution method; type: functional; details: CA137, 48 h; method in brief: as §1
Candida albicans [10] = experiment: Antifungal activity against Candida albicans CA138 after 48 hrs by broth microdilution method; type: functional; details: CA138, 48 h; method in brief: as §1
Candida albicans [11] = experiment: Antifungal activity against Candida albicans CA127 after 48 hrs by broth microdilution method in presence of ketoconazole; type: functional
Method in brief: (§2)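 Checkerboard broth microdilution (CLSI M27-A2) on clinical isolates in RPMI 1640 buffered to pH 7.0 with 0.165 M MOPS. Final inoculum was 0.5 x 10^3 to 2.5 x 10^3 CFU/ml. RAB was tested at 0.25–16 µg/ml against FLC at 0.008–8 µg/ml, or against KCZ or ITR at 0.001–1 µg/ml. Plates ran 48 h at 35°C, read by background-subtracted OD490. MIC was taken at 80% growth reduction versus drug-free control. Run in triplicate.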

Candida albicans [12] = experiment: Antifungal activity against Candida albicans CA132 after 48 hrs by broth microdilution method in presence of ketoconazole; type: functional; method in brief: as §2
Candida albicans [13] = experiment: Antifungal activity against Candida albicans CA10 after 48 hrs by broth microdilution method in presence of ketoconazole; type: functional; method in brief: as §2
Candida albicans [14] = experiment: Antifungal activity against Candida albicans CA135 after 48 hrs by broth microdilution method in presence of ketoconazole; type: functional; method in brief: as §2
Candida albicans [15] = experiment: Antifungal activity against Candida albicans CA137 after 48 hrs by broth microdilution method in presence of ketoconazole; type: functional; method in brief: as §2
Candida albicans [16] = experiment: Antifungal activity against Candida albicans CA138 after 48 hrs by broth microdilution method in presence of ketoconazole; type: functional; method in brief: as §2
Candida albicans [17] = experiment: Antifungal activity against Candida albicans CA1 after 48 hrs by broth microdilution method in presence of itraconazole; type: functional; method in brief: as §2
Candida albicans [18] = experiment: Antifungal activity against Candida albicans CA2 after 48 hrs by broth microdilution method in presence of itraconazole; type: functional; method in brief: as §2
Candida albicans [19] = experiment: Antifungal activity against Candida albicans CA3 after 48 hrs by broth microdilution method in presence of itraconazole; type: functional; method in brief: as §2
Candida albicans [20] = experiment: Antifungal activity against Candida albicans CA4 after 48 hrs by broth microdilution method in presence of itraconazole; type: functional; method in brief: as §2
Candida albicans [21] = experiment: Antifungal activity against Candida albicans CA127 after 48 hrs by broth microdilution method in presence of itraconazole; type: functional; method in brief: as §2
Candida albicans [22] = experiment: Antifungal activity against Candida albicans CA132 after 48 hrs by broth microdilution method in presence of itraconazole; type: functional; method in brief: as §2
Candida albicans [23] = experiment: Antifungal activity against Candida albicans CA10 after 48 hrs by broth microdilution method in presence of itraconazole; type: functional; method in brief: as §2
Candida albicans [24] = experiment: Antifungal activity against Candida albicans CA135 after 48 hrs by broth microdilution method in presence of itraconazole; type: functional; method in brief: as §2
Candida albicans [25] = experiment: Antifungal activity against Candida albicans CA137 after 48 hrs by broth microdilution method in presence of itraconazole; type: functional; method in brief: as §2
Candida albicans [26] = experiment: Antifungal activity against Candida albicans CA138 after 48 hrs by broth microdilution method in presence of itraconazole; type: functional; method in brief: as §2
Candida albicans [27] = experiment: Antifungal activity against Candida albicans CA10 assessed as log reduction in fungal burden at 8 ug/ml after 48 hrs by time kill analysis in presence of fluconazole; type: functional, organism-based
Method in brief: (§3)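 Time-kill on CA10 in RPMI 1640 starting at 10^5 CFU/ml. Treatments were RAB 8 µg/ml combined with FLC 8 µg/ml, ITR 8 µg/ml or KCZ 2 µg/ml; DMSO <1%; drug-free growth control. Samples were taken before treatment and at 6, 12, 24 and 48 h, then diluted, plated and counted after 48 h at 35°C.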

Candida albicans [28] = experiment: Antifungal activity against Candida albicans CA10 assessed as log reduction in fungal burden at 8 ug/ml after 48 hrs by time kill analysis in presence of ketoconazole; type: functional, organism-based; method in brief: as §3
Candida albicans [29] = experiment: Antifungal activity against Candida albicans CA10 assessed as log reduction in fungal burden at 8 ug/ml after 48 hrs by time kill analysis in presence of itraconazole; type: functional, organism-based; method in brief: as §3
Candida albicans [30] = experiment: Antifungal activity against Candida albicans CA10 assessed as cell viability after 2 hrs by XTT reduction assay in presence of fluconazole; type: functional, organism-based
Method in brief: (§4)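 Viability was read on CA10 time-kill cultures grown in RPMI 1640 from 10^5 CFU/ml. Treatments were RAB 8 µg/ml plus FLC 8 µg/ml, ITR 8 µg/ml or KCZ 2 µg/ml, with DMSO <1%. At each sampling time a 100-µl aliquot got XTT-menadione (final 0.25 mg/ml and 5 µM) and was held in the dark up to 2 h at 35°C. Formazan was read at 490 nm; triplicate means.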

Candida albicans [31] = experiment: Antifungal activity against Candida albicans CA10 assessed as cell viability after 2 hrs by XTT reduction assay in presence of ketoconazole; type: functional, organism-based; method in brief: as §4
Candida albicans [32] = experiment: Antifungal activity against Candida albicans CA10 assessed as cell viability after 2 hrs by XTT reduction assay in presence of itraconazole; type: functional, organism-based; method in brief: as §4
Candida albicans [33] = experiment: Antifungal activity against Candida albicans CA1 after 48 hrs by broth microdilution method in presence of fluconazole; type: functional; method in brief: as §2
Candida albicans [34] = experiment: Antifungal activity against Candida albicans CA2 after 48 hrs by broth microdilution method in presence of fluconazole; type: functional; method in brief: as §2
Candida albicans [35] = experiment: Antifungal activity against Candida albicans CA3 after 48 hrs by broth microdilution method in presence of fluconazole; type: functional; method in brief: as §2
Candida albicans [36] = experiment: Antifungal activity against Candida albicans CA4 after 48 hrs by broth microdilution method in presence of fluconazole; type: functional; method in brief: as §2
Candida albicans [37] = experiment: Antifungal activity against Candida albicans CA127 after 48 hrs by broth microdilution method in presence of fluconazole; type: functional; method in brief: as §2
Candida albicans [38] = experiment: Antifungal activity against Candida albicans CA132 after 48 hrs by broth microdilution method in presence of fluconazole; type: functional; method in brief: as §2
Candida albicans [39] = experiment: Antifungal activity against Candida albicans CA10 after 48 hrs by broth microdilution method in presence of fluconazole; type: functional; method in brief: as §2
Candida albicans [40] = experiment: Antifungal activity against Candida albicans CA135 after 48 hrs by broth microdilution method in presence of fluconazole; type: functional; method in brief: as §2
Candida albicans [41] = experiment: Antifungal activity against Candida albicans CA137 after 48 hrs by broth microdilution method in presence of fluconazole; type: functional; method in brief: as §2
Candida albicans [42] = experiment: Antifungal activity against Candida albicans CA138 after 48 hrs by broth microdilution method in presence of fluconazole; type: functional; method in brief: as §2
Candida albicans [43] = experiment: Antifungal activity against Candida albicans CA1 after 48 hrs by broth microdilution method in presence of ketoconazole; type: functional; method in brief: as §2
Candida albicans [44] = experiment: Antifungal activity against Candida albicans CA2 after 48 hrs by broth microdilution method in presence of ketoconazole; type: functional; method in brief: as §2
Candida albicans [45] = experiment: Antifungal activity against Candida albicans CA3 after 48 hrs by broth microdilution method in presence of ketoconazole; type: functional; method in brief: as §2
Candida albicans [46] = experiment: Antifungal activity against Candida albicans CA4 after 48 hrs by broth microdilution method in presence of ketoconazole; type: functional; method in brief: as §2

SMILES: CC(=O)N1CCN(c2ccc(OCC3COC(Cn4ccnc4)(c4ccc(Cl)cc4Cl)O3)cc2)CC1 (stereo unspecified) [KETOCONAZOLE]
- MIC (Candida albicans [1]): 0.031 µg/mL (≈ 0.0583 µM)
- MIC (Candida albicans [2]): 0.016 µg/mL (≈ 0.0301 µM)
- MIC (Candida albicans [3]): 0.062 µg/mL (≈ 0.117 µM)
- MIC (Candida albicans [4]): 0.062 µg/mL (≈ 0.117 µM)
- MIC (Candida albicans [5]): 0.031 µg/mL (≈ 0.0583 µM)
- MIC (Candida albicans [6]): 0.031 µg/mL (≈ 0.0583 µM)
- MIC (Candida albicans [7]): 16 µg/mL (≈ 30.1 µM)
- MIC (Candida albicans [8]): 16 µg/mL (≈ 30.1 µM)
- MIC (Candida albicans [9]): 16 µg/mL (≈ 30.1 µM)
- MIC (Candida albicans [10]): 16 µg/mL (≈ 30.1 µM)

SMILES: CC(C)[C@H]1CC[C@@H]2[C@]1(C)CC[C@]1(C)[C@H]3CC[C@@H]4[C@](C(=O)O)(C[C@@H](O)[C@H](O)[C@@]4(C)C(=O)O)C3=CC[C@@]21C [RETIGERIC ACID B]
- fractional inhibitory concentration index (FICI) (Candida albicans [11]): 0.625
- fractional inhibitory concentration index (FICI) (Candida albicans [12]): 0.625
- fractional inhibitory concentration index (FICI) (Candida albicans [13]): 0.254
- fractional inhibitory concentration index (FICI) (Candida albicans [14]): 0.125
- fractional inhibitory concentration index (FICI) (Candida albicans [15]): 0.25
- fractional inhibitory concentration index (FICI) (Candida albicans [16]): 0.254
- fractional inhibitory concentration index (FICI) (Candida albicans [17]): 0.75
- fractional inhibitory concentration index (FICI) (Candida albicans [18]): 0.375
- fractional inhibitory concentration index (FICI) (Candida albicans [19]): 0.375
- fractional inhibitory concentration index (FICI) (Candida albicans [20]): 0.625
- fractional inhibitory concentration index (FICI) (Candida albicans [21]): 0.375
- fractional inhibitory concentration index (FICI) (Candida albicans [22]): 0.75
- fractional inhibitory concentration index (FICI) (Candida albicans [23]): 0.252
- fractional inhibitory concentration index (FICI) (Candida albicans [24]): 0.254
- fractional inhibitory concentration index (FICI) (Candida albicans [25]): 0.258
- fractional inhibitory concentration index (FICI) (Candida albicans [26]): 0.254
- Activity (Candida albicans [27]): Active
- Activity (Candida albicans [28]): Active
- Activity (Candida albicans [29]): Active
- Activity (Candida albicans [30]): Active
- Activity (Candida albicans [31]): Active
- Activity (Candida albicans [32]): Active
- MIC (Candida albicans [1]): 8 µg/mL (≈ 15.9 µM)
- MIC (Candida albicans [2]): 16 µg/mL (≈ 31.8 µM)
- MIC (Candida albicans [3]): 16 µg/mL (≈ 31.8 µM)
- MIC (Candida albicans [4]): 8 µg/mL (≈ 15.9 µM)
- MIC (Candida albicans [5]): 16 µg/mL (≈ 31.8 µM)
- MIC (Candida albicans [6]): 8 µg/mL (≈ 15.9 µM)
- MIC (Candida albicans [7]): 16 µg/mL (≈ 31.8 µM)
- MIC (Candida albicans [8]): 16 µg/mL (≈ 31.8 µM)
- MIC (Candida albicans [9]): 16 µg/mL (≈ 31.8 µM)
- MIC (Candida albicans [10]): 8 µg/mL (≈ 15.9 µM)
- fractional inhibitory concentration index (FICI) (Candida albicans [33]): 0.5
- fractional inhibitory concentration index (FICI) (Candida albicans [34]): 0.25
- fractional inhibitory concentration index (FICI) (Candida albicans [35]): 0.5
- fractional inhibitory concentration index (FICI) (Candida albicans [36]): 0.625
- fractional inhibitory concentration index (FICI) (Candida albicans [37]): 0.5
- fractional inhibitory concentration index (FICI) (Candida albicans [38]): 0.75
- fractional inhibitory concentration index (FICI) (Candida albicans [39]): 0.126
- fractional inhibitory concentration index (FICI) (Candida albicans [40]): 0.127
- fractional inhibitory concentration index (FICI) (Candida albicans [41]): 0.252
- fractional inhibitory concentration index (FICI) (Candida albicans [42]): 0.252
- fractional inhibitory concentration index (FICI) (Candida albicans [43]): 0.375
- fractional inhibitory concentration index (FICI) (Candida albicans [44]): 0.253
- fractional inhibitory concentration index (FICI) (Candida albicans [45]): 0.25
- fractional inhibitory concentration index (FICI) (Candida albicans [46]): 0.75
